For series [1], the target named is T1, Muscarinic acetylcholine receptor M4 (Homo sapiens) (UniProt P08173).
T1 sequence (whole entry): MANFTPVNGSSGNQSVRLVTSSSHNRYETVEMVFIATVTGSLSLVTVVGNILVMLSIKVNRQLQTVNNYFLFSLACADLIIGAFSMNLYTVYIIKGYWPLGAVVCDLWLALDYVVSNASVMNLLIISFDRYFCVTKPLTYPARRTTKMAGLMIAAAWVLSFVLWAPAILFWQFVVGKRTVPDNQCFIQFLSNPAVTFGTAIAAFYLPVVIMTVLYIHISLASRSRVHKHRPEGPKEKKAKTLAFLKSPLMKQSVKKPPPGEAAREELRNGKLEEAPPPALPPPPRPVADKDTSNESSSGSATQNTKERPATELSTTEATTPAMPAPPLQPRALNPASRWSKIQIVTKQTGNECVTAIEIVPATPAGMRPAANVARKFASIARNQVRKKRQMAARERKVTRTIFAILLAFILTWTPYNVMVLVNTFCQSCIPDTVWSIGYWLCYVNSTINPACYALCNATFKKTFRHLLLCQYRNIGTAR
The series is described as follows: Positive allosteric modulation at human M4 mAChR expressed in Flp-In-CHO cells co-expressing CAMYEL biosensor assessed as efficacy of ACh-mediated cAMP signalling (log tau B) incubated for 5 mins by BRET assay. It is filed as functional, cell-based. Particulars: filed as positive allosteric modulator. The method, boiled down: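 CAMYEL-transfected FlpInCHO-hM4 cells (48 h post-transfection) given ACh and modulator concentration ranges in full interaction design, 5 min at 37 °C; BRET read with coelenterazine h. Fit to complete operational model of allosterism and agonism with ACh KA and modulator KB fixed from binding assays. Gives log τB and log αβ. 4–5 experiments in duplicate.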

In series [2] the target is T1, Muscarinic acetylcholine receptor M4 (Homo sapiens). The series is described as follows: Displacement of 3[H]-NMS from human M4 mAChR expressed in Flp-In-CHO cells assessed as binding constant incubated for 6 hrs by microbeta2 plate reader assay. It is filed as cell-based. Particulars: filed as positive allosteric modulator. The procedure, abridged:
(§1)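 Intact FlpInCHO-hM4 cells, 20,000/well grown overnight, in HBSS pH 7.4 with [3H]-NMS 0.5 nM, ACh (0.01 μM–10 mM) and modulator (0.1–10 μM), shaken 6 h at room temperature. Washed with ice-cold 0.9% NaCl, then scintillation counting. Nonspecific binding defined with 10 μM atropine. pKB and log α(ACh) from global fit to allosteric ternary complex model, with log α′(NMS) fixed at –3 under strong negative cooperativity. 4–5 experiments in duplicate.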

In series [3] the target is Muscarinic acetylcholine receptor M3 (Homo sapiens) (UniProt P20309). The series is described as follows: Positive allosteric modulation at human M3 mAChR expressed in Flp-In-CHO cells at 10 uM incubated for 5 mins by […]. It counts as cell-based. The method, boiled down:
(§2)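 FlpInCHO cells stably expressing human M1–M5 mAChRs, serum-deprived in HBSS 4 h at 37 °C, then ACh (10 nM–10 μM) with or without modulator at 10 μM for 5 min at 37 °C. Cells lysed and frozen overnight. pERK1/2 measured by AlphaScreen SureFire Ultra, as % of response to 10% FBS.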

The target of series [4] is T1, Muscarinic acetylcholine receptor M4 (Homo sapiens). Put plainly: Positive allosteric modulation at human M4 mAChR expressed in Flp-In-CHO cells assessed as increase in ERK1/2 phosphorylation at 10 uM incubated for 5 mins […]. It is filed as cell-based. Particulars: filed as positive allosteric modulator. The method, boiled down:
as §2

Series [5] in a line: Drug concentration in plasma of naive C57BL/6J mouse at 10 mg/kg, ip measured after 90 mins. It counts as ADME, organism-based. The procedure, abridged:
(§3)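 Male C57Bl/6J mice, naïve, 10–12 weeks old, dosed i.p. at 10 mg/kg in 10% DMSO, 1.1% Tween 80, 21.8 mM Tris. Blood by cardiac puncture under anaesthesia at 20 or 90 min (n = 2–3 per time point). Brain concentration corrected for compound in brain vasculature. Mean nM ± SEM reported; Kp = Cbrain/Cplasma, reported as a range.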

Series [6] has as its target T1, Muscarinic acetylcholine receptor M4 (Homo sapiens). Put plainly: Displacement of 3[H]-NMS from human M4 mAChR expressed in Flp-In-CHO cells assessed as binding co-operativity (log alpha) incubated for 6 hrs in presence of ACh by microbeta2 plate reader assay. It counts as cell-based. The note with it: filed as positive allosteric modulator. The method, boiled down:
as §1

Series [7] has the same target. Put plainly: Positive allosteric modulation at human M4 mAChR expressed in Flp-In-CHO cells co-expressing CAMYEL biosensor assessed as change in maximum ACh-mediated response at 10 uM incubated for 5 mins by BRET assay relative to control. It counts as cell-based. The method, boiled down:
(§4)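 FlpInCHO cells stably expressing human M4 mAChR, transiently transfected with CAMYEL cAMP BRET biosensor (60 ng/well, PEI), assayed 48 h later in HBSS pH 7.4. Full ACh concentration-response curve alone or with modulator at 1 or 10 μM, co-added with coelenterazine h (5 μM), 5 min, 37 °C. Three-parameter logistic fit; ACh curve values subtracted from ACh+modulator values. Δbaseline and ΔEmax given as % of maximal ACh response without modulator. 4 experiments in duplicate, SEM pooled.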

Series [8] addresses T2, Muscarinic acetylcholine receptor M5 (Homo sapiens) (UniProt P08912).
T2 sequence (whole entry): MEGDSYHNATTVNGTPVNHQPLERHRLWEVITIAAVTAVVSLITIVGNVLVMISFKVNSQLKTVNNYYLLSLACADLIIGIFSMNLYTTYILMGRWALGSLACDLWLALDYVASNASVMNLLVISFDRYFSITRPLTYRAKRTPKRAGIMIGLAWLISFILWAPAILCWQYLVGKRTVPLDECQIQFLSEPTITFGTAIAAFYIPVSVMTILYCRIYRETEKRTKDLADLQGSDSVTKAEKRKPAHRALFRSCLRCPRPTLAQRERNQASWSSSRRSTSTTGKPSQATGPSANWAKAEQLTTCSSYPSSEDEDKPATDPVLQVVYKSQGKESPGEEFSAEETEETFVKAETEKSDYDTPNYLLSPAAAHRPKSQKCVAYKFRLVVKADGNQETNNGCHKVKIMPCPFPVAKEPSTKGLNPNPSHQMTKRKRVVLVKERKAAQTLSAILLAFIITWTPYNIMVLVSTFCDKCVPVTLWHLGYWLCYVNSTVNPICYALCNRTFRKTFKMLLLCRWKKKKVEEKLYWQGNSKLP
Put plainly: Positive allosteric modulation at human M5 mAChR expressed in Flp-In-CHO cells at 10 uM incubated for 5 mins by […]. It counts as cell-based. The method, boiled down: as §2

Series [9] is described as follows: Drug concentration in plasma of naive C57BL/6J mouse at 10 mg/kg, ip measured after 20 to 30 mins. It is filed as ADME, organism-based. The note with it: in vivo, time 20-30 min. The procedure, abridged:
as §3

In series [10] the target is T1, Muscarinic acetylcholine receptor M4 (Homo sapiens). The series is described as follows: […] human M4 mAChR expressed in Flp-In-CHO cells co-expressing CAMYEL biosensor assessed as change in baseline response at 10 uM incubated for 5 mins by BRET assay relative to control. It counts as cell-based. The method, boiled down: as §4
The mark [11] stands for this setting: filed as positive allosteric modulator.

Molecules are shown by their SMILES. Activity calls are given as the source filed them. The calls are words filed in the database; no cut-off is given here.

Muscarinic acetylcholine receptor M3 (Homo sapiens), sequence (P20309 whole entry, looked up): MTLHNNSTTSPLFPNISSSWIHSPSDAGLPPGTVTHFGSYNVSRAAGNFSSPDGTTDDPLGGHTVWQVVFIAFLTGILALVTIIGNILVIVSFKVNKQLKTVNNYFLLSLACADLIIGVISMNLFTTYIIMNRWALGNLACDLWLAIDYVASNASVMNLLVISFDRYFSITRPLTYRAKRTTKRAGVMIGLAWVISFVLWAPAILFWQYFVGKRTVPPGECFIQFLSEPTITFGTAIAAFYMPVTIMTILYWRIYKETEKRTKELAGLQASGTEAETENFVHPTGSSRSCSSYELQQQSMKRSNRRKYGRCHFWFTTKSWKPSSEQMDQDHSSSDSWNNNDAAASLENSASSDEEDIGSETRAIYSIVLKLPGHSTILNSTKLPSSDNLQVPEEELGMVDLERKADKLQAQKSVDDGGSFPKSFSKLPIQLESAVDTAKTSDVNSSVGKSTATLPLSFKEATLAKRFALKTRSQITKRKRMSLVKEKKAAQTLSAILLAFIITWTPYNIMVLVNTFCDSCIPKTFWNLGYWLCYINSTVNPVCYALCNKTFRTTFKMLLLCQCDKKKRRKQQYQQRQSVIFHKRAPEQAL

Regarding `Cc1ccc(-c2cnn(CC3CCCC3)c2)c(-c2ccc(N)c([N+](=O)[O-])c2)n1`, the log(activity) is -1.29 in [1] and 1.87 in series [6]. For the same compound, the pKb in series [2] was 4.75. Besides, the outcome in series [3] and in series [8] was inactive. Further, in [4], the result was Active. In series [5], this compound yielded a concentration at 1.5 h of 657 nM. Further, the maximum response (Emax) in [7] was 5.6%. In addition, in series [9], the concentration stood at 2430 nM. Moreover, the Activity in [10] came out at 8.48%.
As for `Cc1ccc(-c2cnn(CC3CCCC3)c2)c(-c2ccc(F)c(F)c2)n1`, the log(activity) was -0.07 in series [1] and 2.04 in [6]. In series [2], the pKb turned out to be 4.53. The result in [3] and in series [8] was inactive. For the same compound, in series [4], the result was Active. Also, in series [5], the concentration at 1.5 h is 159 nM. The maximum response (Emax) in [7] (setting [11]) was found to be 129%. Further, the concentration in series [9] is 915 nM. Also, in series [10] (setting [11]), the Activity worked out at 51.4%.
Regarding `Cc1ccc(-c2cnn(CC3CCCC3)c2)c(-c2ccc3c(c2)C(=O)N(C)C3)n1`, the log(activity) in [1] is -0.45; in series [6] it was 2.12. The pKb in [2] came to 6.22. Further, the result in [3] and in series [8] was inactive. Further, the result in series [4] was Active. In series [5], this compound gave a concentration at 1.5 h of 14 nM. Moreover, the maximum response (Emax) in series [7] (setting [11]) is 44.7%. The compound also came in with a concentration in series [9] of 2440 nM. In addition, the Activity in [10] (setting [11]) came to 103%.

Values taken from ChEMBL document CHEMBL5620424, “Design, synthesis and evaluation of novel 2-phenyl-3-(1H-pyrazol-4-yl)pyridine positive allosteric modulators for the M4 mAChR” (Eur J Med Chem, 2023).
